Experimental data published in ChEMBL document CHEMBL3232963, “Discovery of a potent and selective α3β4 nicotinic acetylcholine receptor antagonist from an α-conotoxin synthetic combinatorial library” (J Med Chem, 2014).
Numbered stars: 1 amine (or outer) side, 2 acyl side, 3 side chain; on linkers, the order of the positions; unused ones are H or OH. Bridge positions count the residues as written; N and C are the ends. Square brackets hold non-standard residues; d marks the D form. Peptide text beside a SMILES is read from it. X1 = O=C([C@H](CC1C=Nc2ccccc21)N[*:1])[*:2]; Nle = CCCC[C@H](N)C(=O)O; Nva = CCC[C@H](N)C(=O)O; Abu = CC[C@H](N)C(=O)O

Biological target: Neuronal acetylcholine receptor; alpha3/beta4 (Rattus norvegicus) (UniProt P04757+P12392)
Assay: Antagonist activity at rat alpha3beta4 nAChR expressed in HEK293 cells assessed as inhibition of epibatadine-induced effect at 10 uM after 30 mins by fluorescent membrane potential assay relative to mecamylamine
Assay type: cell-based
Outline: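 Rat α3β4 nAChR stably expressed in HEK293 cells; crude, SPE-desalted individual peptides tested at 10 μM in HBSS with membrane potential blue dye, 30 min at 37 °C. Fluorescence change read after epibatidine (0.1 μM). Percent inhibition set against 10 μM mecamylamine taken as 100%.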

| SMILES | inhibition [%] |
| --- | --- |
| CCCC[C@@H]1NC(=O)[C@H](Cc2c[nH]c3ccccc23)NC(=O)[C@H]([C@H](C)CC)NC(=O)[C@@H]2CSSC[C@H](NC(=O)CN)C(=O)N[C@@H](CSSC[C@@H](C(=O)O)NC(=O)[C@H](Cc3ccc(O)cc3)NC1=O)C(=O)N[C@@H](CO)C(=O)N[C@@H](Cc1cnc[nH]1)C(=O)N1CCC[C@H]1C(=O)N1CCC[C@H]1C(=O)N2 | 43.9 |
| CCC[C@@H]1NC(=O)[C@H](CC)NC(=O)[C@H]([C@H](C)CC)NC(=O)[C@@H]2CSSC[C@H](NC(=O)CN)C(=O)N[C@@H](CSSC[C@@H](C(=O)O)NC(=O)[C@@H]3CCCN3C1=O)C(=O)N[C@@H](CO)C(=O)N[C@@H](Cc1cnc[nH]1)C(=O)N1CCC[C@H]1C(=O)N[C@@H](CC)C(=O)N2 | 41.2 |
| CCCC[C@@H]1NC(=O)[C@H](CC)NC(=O)[C@H]([C@H](C)CC)NC(=O)[C@@H]2CSSC[C@H](NC(=O)CN)C(=O)N[C@@H](CSSC[C@@H](C(=O)O)NC(=O)[C@H](Cc3ccc(O)cc3)NC1=O)C(=O)N[C@@H](CO)C(=O)N[C@@H](CCCC)C(=O)N1CCC[C@H]1C(=O)N[C@@H](CC)C(=O)N2 | 72.6 |
| CCCC[C@@H]1NC(=O)[C@H](CC)NC(=O)[C@H](Cc2ccccc2)NC(=O)[C@@H]2CSSC[C@H](NC(=O)CN)C(=O)N[C@@H](CSSC[C@@H](C(=O)O)NC(=O)[C@@H]3CCCN3C1=O)C(=O)N[C@@H](CO)C(=O)N[C@@H](Cc1cnc[nH]1)C(=O)N1CCC[C@H]1C(=O)N1CCC[C@H]1C(=O)N2 (H-GCCSHPPCF[Abu][Nle]PC-OH; disulfide 2-8, 3-13) | 29.1 |
| CCCC[C@@H]1NC(=O)[C@H](Cc2c[nH]c3ccccc23)NC(=O)[C@H](Cc2ccccc2)NC(=O)[C@@H]2CSSC[C@H](NC(=O)CN)C(=O)N[C@@H](CSSC[C@@H](C(=O)O)NC(=O)[C@@H]3CCCN3C1=O)C(=O)N[C@@H](CO)C(=O)N[C@@H](CCCC)C(=O)N1CCC[C@H]1C(=O)N1CCC[C@H]1C(=O)N2 (H-GCCS[Nle]PPCFW[Nle]PC-OH; disulfide 2-8, 3-13) | 14.2 |
| CCCC[C@@H]1NC(=O)[C@H](CO)NC(=O)[C@@H]2CSSC[C@@H](C(=O)O)NC(=O)[C@@H]3CCCN3C(=O)[C@H](CCC)NC(=O)[C@H](CC)NC(=O)[C@H](Cc3ccccc3)NC(=O)[C@H](CSSC[C@H](NC(=O)CN)C(=O)N2)NC(=O)[C@@H]2CCCN2C(=O)[C@@H]2CCCN2C1=O (H-GCCS[Nle]PPCF[Abu][Nva]PC-OH; disulfide 2-8, 3-13) | 35.7 |
| CCC[C@@H]1NC(=O)[C@H](Cc2c[nH]c3ccccc23)NC(=O)[C@H](Cc2ccccc2)NC(=O)[C@@H]2CSSC[C@H](NC(=O)CN)C(=O)N[C@@H](CSSC[C@@H](C(=O)O)NC(=O)[C@@H]3CCCN3C1=O)C(=O)N[C@@H](CO)C(=O)N[C@@H](Cc1cnc[nH]1)C(=O)N1CCC[C@H]1C(=O)N1CCC[C@H]1C(=O)N2 (H-GCCSHPPCFW[Nva]PC-OH; disulfide 2-8, 3-13) | 49 |
| CCCC[C@@H]1NC(=O)[C@H](CO)NC(=O)[C@@H]2CSSC[C@@H](C(=O)O)NC(=O)[C@@H]3CCCN3C(=O)[C@H](CCC)NC(=O)[C@H](Cc3c[nH]c4ccccc34)NC(=O)[C@H]([C@H](C)CC)NC(=O)[C@H](CSSC[C@H](NC(=O)CN)C(=O)N2)NC(=O)[C@@H]2CCCN2C(=O)[C@@H]2CCCN2C1=O | 38.9 |
| CCCC[C@@H]1NC(=O)[C@H](CO)NC(=O)[C@@H]2CSSC[C@@H](C(=O)O)NC(=O)[C@H](Cc3ccc(O)cc3)NC(=O)[C@H](CCC)NC(=O)[C@H](Cc3c[nH]c4ccccc34)NC(=O)[C@H]([C@H](C)CC)NC(=O)[C@H](CSSC[C@H](NC(=O)CN)C(=O)N2)NC(=O)[C@@H]2CCCN2C(=O)[C@@H]2CCCN2C1=O | 58.3 |
| CCC[C@@H]1NC(=O)[C@H](CC)NC(=O)[C@H](Cc2ccccc2)NC(=O)[C@@H]2CSSC[C@H](NC(=O)CN)C(=O)N[C@@H](CSSC[C@@H](C(=O)O)NC(=O)[C@@H]3CCCN3C1=O)C(=O)N[C@@H](CO)C(=O)N[C@@H](Cc1cnc[nH]1)C(=O)N1CCC[C@H]1C(=O)N1CCC[C@H]1C(=O)N2 (H-GCCSHPPCF[Abu][Nva]PC-OH; disulfide 2-8, 3-13) | 36 |
| CCCC[C@@H]1NC(=O)[C@H](CO)NC(=O)[C@@H]2CSSC[C@@H](C(=O)O)NC(=O)[C@H](Cc3ccc(O)cc3)NC(=O)[C@H](CCC)NC(=O)[C@H](Cc3c[nH]c4ccccc34)NC(=O)[C@H](Cc3ccccc3)NC(=O)[C@H](CSSC[C@H](NC(=O)CN)C(=O)N2)NC(=O)[C@H](CC)NC(=O)[C@@H]2CCCN2C1=O (H-GCCS[Nle]P[Abu]CFW[Nva]YC-OH; disulfide 2-8, 3-13) | 67.9 |
| CCCC[C@@H]1NC(=O)[C@H](CO)NC(=O)[C@@H]2CSSC[C@@H](C(=O)O)NC(=O)[C@@H]3CCCN3C(=O)[C@H](CCC)NC(=O)[C@H](CC)NC(=O)[C@H]([C@H](C)CC)NC(=O)[C@H](CSSC[C@H](NC(=O)CN)C(=O)N2)NC(=O)[C@H](CC)NC(=O)[C@@H]2CCCN2C1=O | 19.2 |
| CCC[C@@H]1NC(=O)[C@H](CC)NC(=O)[C@H]([C@H](C)CC)NC(=O)[C@@H]2CSSC[C@H](NC(=O)CN)C(=O)N[C@@H](CSSC[C@@H](C(=O)O)NC(=O)[C@@H]3CCCN3C1=O)C(=O)N[C@@H](CO)C(=O)N[C@@H](Cc1cnc[nH]1)C(=O)N1CCC[C@H]1C(=O)N1CCC[C@H]1C(=O)N2 | 45.1 |
| CCCC[C@@H]1NC(=O)[C@H](Cc2c[nH]c3ccccc23)NC(=O)[C@H]([C@H](C)CC)NC(=O)[C@@H]2CSSC[C@H](NC(=O)CN)C(=O)N[C@@H](CSSC[C@@H](C(=O)O)NC(=O)[C@@H]3CCCN3C1=O)C(=O)N[C@@H](CO)C(=O)N[C@@H](CCCC)C(=O)N1CCC[C@H]1C(=O)N1CCC[C@H]1C(=O)N2 | 6.3 |
| CCC[C@@H]1NC(=O)[C@H](Cc2c[nH]c3ccccc23)NC(=O)[C@H](Cc2ccccc2)NC(=O)[C@@H]2CSSC[C@H](NC(=O)CN)C(=O)N[C@@H](CSSC[C@@H](C(=O)O)NC(=O)[C@@H]3CCCN3C1=O)C(=O)N[C@@H](CO)C(=O)N[C@@H](Cc1cnc[nH]1)C(=O)N1CCC[C@H]1C(=O)N[C@@H](CC)C(=O)N2 (H-GCCSHP[Abu]CFW[Nva]PC-OH; disulfide 2-8, 3-13) | 36.2 |
| CCCC[C@@H]1NC(=O)[C@H](CC)NC(=O)[C@H]([C@H](C)CC)NC(=O)[C@@H]2CSSC[C@H](NC(=O)CN)C(=O)N[C@@H](CSSC[C@@H](C(=O)O)NC(=O)[C@@H]3CCCN3C1=O)C(=O)N[C@@H](CO)C(=O)N[C@@H](CCCC)C(=O)N1CCC[C@H]1C(=O)N1CCC[C@H]1C(=O)N2 | 31.3 |
| CCCC[C@@H]1NC(=O)[C@H](Cc2c[nH]c3ccccc23)NC(=O)[C@H](Cc2ccccc2)NC(=O)[C@@H]2CSSC[C@H](NC(=O)CN)C(=O)N[C@@H](CSSC[C@@H](C(=O)O)NC(=O)[C@H](Cc3ccc(O)cc3)NC1=O)C(=O)N[C@@H](CO)C(=O)N[C@@H](Cc1cnc[nH]1)C(=O)N1CCC[C@H]1C(=O)N1CCC[C@H]1C(=O)N2 (H-GCCSHPPCFW[Nle]YC-OH; disulfide 2-8, 3-13) | 44 |
| CCCC[C@@H]1NC(=O)[C@H](Cc2c[nH]c3ccccc23)NC(=O)[C@H](Cc2ccccc2)NC(=O)[C@@H]2CSSC[C@H](NC(=O)CN)C(=O)N[C@@H](CSSC[C@@H](C(=O)O)NC(=O)[C@H](Cc3ccc(O)cc3)NC1=O)C(=O)N[C@@H](CO)C(=O)N[C@@H](CCCC)C(=O)N1CCC[C@H]1C(=O)N[C@@H](CC)C(=O)N2 (H-GCCS[Nle]P[Abu]CFW[Nle]YC-OH; disulfide 2-8, 3-13) | 76 |
| CCCC[C@@H]1NC(=O)[C@H](Cc2c[nH]c3ccccc23)NC(=O)[C@H]([C@H](C)CC)NC(=O)[C@@H]2CSSC[C@H](NC(=O)CN)C(=O)N[C@@H](CSSC[C@@H](C(=O)O)NC(=O)[C@H](Cc3ccc(O)cc3)NC1=O)C(=O)N[C@@H](CO)C(=O)N[C@@H](Cc1cnc[nH]1)C(=O)N1CCC[C@H]1C(=O)N[C@@H](CC)C(=O)N2 | 55.7 |
| CCCC[C@@H]1NC(=O)[C@H](CC)NC(=O)[C@H]([C@H](C)CC)NC(=O)[C@@H]2CSSC[C@H](NC(=O)CN)C(=O)N[C@@H](CSSC[C@@H](C(=O)O)NC(=O)[C@H](Cc3ccc(O)cc3)NC1=O)C(=O)N[C@@H](CO)C(=O)N[C@@H](Cc1cnc[nH]1)C(=O)N1CCC[C@H]1C(=O)N1CCC[C@H]1C(=O)N2 | 67.2 |
| CCCC[C@@H]1NC(=O)[C@H](CO)NC(=O)[C@@H]2CSSC[C@@H](C(=O)O)NC(=O)[C@H](Cc3ccc(O)cc3)NC(=O)[C@H](CCC)NC(=O)[C@H](Cc3c[nH]c4ccccc34)NC(=O)[C@H](Cc3ccccc3)NC(=O)[C@H](CSSC[C@H](NC(=O)CN)C(=O)N2)NC(=O)[C@@H]2CCCN2C(=O)[C@@H]2CCCN2C1=O (H-GCCS[Nle]PPCFW[Nva]YC-OH; disulfide 2-8, 3-13) | 61.6 |
| CCCC[C@@H]1NC(=O)[C@H](Cc2c[nH]c3ccccc23)NC(=O)[C@H](Cc2ccccc2)NC(=O)[C@@H]2CSSC[C@H](NC(=O)CN)C(=O)N[C@@H](CSSC[C@@H](C(=O)O)NC(=O)[C@H](Cc3ccc(O)cc3)NC1=O)C(=O)N[C@@H](CO)C(=O)N[C@@H](CCCC)C(=O)N1CCC[C@H]1C(=O)N1CCC[C@H]1C(=O)N2 (H-GCCS[Nle]PPCFW[Nle]YC-OH; disulfide 2-8, 3-13) | 60.2 |
| CCCC[C@@H]1NC(=O)[C@H](CC2C=Nc3ccccc32)NC(=O)[C@H](Cc2ccccc2)NC(=O)[C@@H]2CSSC[C@H](NC(=O)CN)C(=O)N[C@@H](CSSC[C@@H](C(=O)O)NC(=O)[C@@H]3CCCN3C1=O)C(=O)N[C@@H](CO)C(=O)N[C@@H](CCCC)C(=O)N1CCC[C@H]1C(=O)N[C@@H](CC)C(=O)N2 (some centres undefined) (H-GCCS[Nle]P[Abu]CF[X1][Nle]PC-OH; disulfide 2-8, 3-13) | 22.1 |
| CCC[C@@H]1NC(=O)[C@H](Cc2c[nH]c3ccccc23)NC(=O)[C@H](Cc2ccccc2)NC(=O)[C@@H]2CSSC[C@H](NC(=O)CN)C(=O)N[C@@H](CSSC[C@@H](C(=O)O)NC(=O)[C@H](Cc3ccc(O)cc3)NC1=O)C(=O)N[C@@H](CO)C(=O)N[C@@H](Cc1cnc[nH]1)C(=O)N1CCC[C@H]1C(=O)N1CCC[C@H]1C(=O)N2 (H-GCCSHPPCFW[Nva]YC-OH; disulfide 2-8, 3-13) | 47.8 |
